# Rows were chosen to be rich in hits. Some 4.4% of all compounds tested hit in one or more screens of this group.
# SENP1 FRET inh = blocks the human SENP1 SUMO protease catalytic domain | Q9P0U3 | recombinant SENP1 catalytic domain, CyPet-SUMO1-YPet FRET cleavage | inhibition, % at 10 µM | 360,000 tested, 0.21% active;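 active = inhibition at least 30% at 10 µM, raw YFP signal under a set limit, fluorescence ratio 0.5 to 1.5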;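 note: 0% = enzyme with DMSO and 100% = no enzyme wells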
#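 Controls: no-enzyme wells low, DMSO-plus-enzyme wells high control. Test system: human recombinant His6-tagged SENP1 catalytic domain enzyme. Reagent: SFCypet-SUMO1-SFYpet FRET protein substrate, 25 nM final. Doses: one dose per compound, 10 µM, 0.5% DMSO. Detection: FRET, CFP and YFP emission. Timing: 50 min reaction at room temperature.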
# MPTP inh = permeability transition pore inhibition | isolated mouse mitochondria, Ca2+ swelling absorbance, 30 min | inhibition, % at 10 µM | 360,000 tested, 1.4% active | AID 602449;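 active = inhibition of 50% or more, scaled per plate between neutral and stimulator controls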;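 note: 0% = DMSO wells given calcium and 100% = 1 mM EGTA wells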
# EBI2 antag = antagonists of human EBI2 receptor. P32249. EBI2 beta-arrestin recruitment, luminescence, 7a,25-OHC stimulated. inhibition, % at 5 µM. 360,000 tested, 0.81% active; in the data active = inhibition above about 38%;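 note: enzyme fragment complementation signal reports receptor beta-arrestin coupling in cells; 0% = agonist plus DMSO wells and 100% = wells without agonist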
# Target sequence (P32249 whole entry, looked up, the tested form may be a part): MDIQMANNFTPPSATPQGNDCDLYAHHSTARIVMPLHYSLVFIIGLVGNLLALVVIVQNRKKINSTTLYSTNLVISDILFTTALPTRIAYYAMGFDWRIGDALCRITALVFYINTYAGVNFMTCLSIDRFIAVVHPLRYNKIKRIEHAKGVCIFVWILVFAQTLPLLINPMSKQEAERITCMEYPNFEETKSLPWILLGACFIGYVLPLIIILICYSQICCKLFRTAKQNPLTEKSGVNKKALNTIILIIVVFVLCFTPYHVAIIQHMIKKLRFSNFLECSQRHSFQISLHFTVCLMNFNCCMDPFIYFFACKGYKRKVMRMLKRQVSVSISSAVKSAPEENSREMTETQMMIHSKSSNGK
# GRIN3A LBD mod = modulates the human NR3A ligand-binding domain; NR3A LBD differential scanning fluorimetry, Tm shift; 0% = protein alone, 100% = glycine-bound protein; 340,000 tested, 2.5% active; Tm shift relative to glycine control, % at 25 µM; AID 1259313;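 active = melting temperature shift of at least 10% of the positive control shift, at one fixed dose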
# SENP1 inh conf = SENP1 (human) inhibition, single concentration confirmation; shares compounds with SENP1 FRET inh; recombinant SENP1, CyPet-SUMO1-YPet FRET cleavage; inhibition, % at 10 µM; 520 tested, 34% active; AID 651678; in the data active = inhibition mostly above about 35%, no sharp cut-off; inactive = mostly below about 32%;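 note: 0% = enzyme with DMSO and 100% = no enzyme control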
# SENP1 kin conf = SENP1 (human) inhibition, kinetic confirmation | recombinant SENP1, CyPet-SUMO1-YPet FRET kinetic cleavage | 520 tested, 26% active | inhibition, % at 10 µM | shares compounds with SENP1 FRET inh; in the data active = inhibition mostly above about 32%, no sharp cut-off; inactive = mostly below about 29%;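 note: 0% = DMSO with enzyme and 100% = no enzyme substrate only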
# * = called active by the depositor; . = no result given.
SMILES,SENP1 FRET inh,MPTP inh,EBI2 antag,GRIN3A LBD mod,SENP1 inh conf,SENP1 kin conf
COc1ccc(C(=O)Nc2ccc(S(=O)(=O)N3CCN(C)CC3)cc2)cc1,1.5,3.0,-6.1,-0.1,.,.
O=C(Nc1ccc(OCc2ccccc2)cc1)c1ccccc1,1.1,3.8,-8.6,-6.8,.,.
CCN=c1scc(-c2cccs2)n1/N=C/c1cc(OC)ccc1O,52.1*,6.0,41.2,-6.8,146.2*,82.3*
O=C1c2cc(CO)cc(O)c2C(=O)c2c(O[C@@H]3OC(CO)[C@@H](O)[C@@H](O)[C@@H]3O)cccc21 (some centres undefined),42.6*,-0.9,-21.8,0.2,45.5*,30.1
Cc1nc2ccc(NS(=O)(=O)c3c(F)cc(F)cc3Br)cc2s1,43.6*,9.5,-6.5,-5.3,18.4,17.4
O=C(N/N=C1\CCCc2c1[nH]c1ccc(Cl)cc21)c1ccncc1,0.7,0.8,29.1,-12.0,.,.
COc1ccccc1C1C2=C(N=c3s/c(=C/c4cccc(OCC(=O)O)c4)c(=O)n31)c1ccccc1CC2 (centres undefined),35.6*,3.8,-2.0,4.5,44.3*,20.6
COc1cc(Cn2c3ccc(NC(=O)CCc4cccnc4)cc3c(=O)n2C)ccc1F,6.8,-0.1,1.0,.,.,.
O=C(COC(=O)CCc1nc2ccccc2n1-c1ccccc1)Nc1cccc(Cl)c1,0.2,2.9,-1.3,4.4,.,.
Cc1cccc(NC(=O)c2ccc(-n3cncn3)c([N+](=O)[O-])c2)c1,2.2,0.2,4.9,-1.8,.,.
COc1cc(Cn2c3ccc(NC(=O)CCc4ccccc4)cc3c(=O)n2C)ccc1F,32.9*,0.9,-14.8,.,3.8,4.8
Cc1ccc(C(CC(=O)N2CCNCC2)c2ccccc2)c(O)c1C (centres undefined),1.0,0.4,-5.2,0.2,.,.
COc1cc(OC)c(OC)cc1C#N,4.3,-1.6,-1.1,0.8,.,.
Cc1cccc(C)c1-n1nnnc1-c1nc2cc3ccccc3cc2[nH]c1=O,62.5*,2.8,4.0,.,61.6*,44.6*
CC(NC(=O)c1ccc2c(c1)OCO2)c1cccc(C(F)(F)F)c1 (centres undefined),2.4,-2.4,-7.3,-2.9,.,.
COc1ccc(S(=O)(=O)N2CCOC23CCN(S(=O)(=O)c2ccc(F)cc2C)CC3)cc1,-0.8,1.3,-1.0,-0.3,.,.
Cc1cc(C(=O)NCc2ccccc2F)c2ccccc2n1,42.9*,-0.1,6.6,1.0,50.9*,40.6*
O=C(COC(=O)CCc1ccccc1)NCc1ccc2c(c1)OCO2,32.0*,0.9,11.5,0.2,-4.4,0.2
COc1ccccc1-n1cc(-c2ccc([N+](=O)[O-])cc2)[nH]c1=S,42.7*,-0.1,4.0,2.9,11.5,5.0
O=C(NCc1cccnc1)c1ccc(-c2ccc(Cl)cc2)o1,-0.9,1.8,2.8,1.8,.,.
CCCCCCN1C=CC(=C/C=C(\C#N)C(=O)OCC)C=C1,-21.6,0.8,6.2,-0.8,.,.
CC1=CC(=O)C=C/C1=C(/c1ccc(O)cc1C)c1ccccc1S(=O)(=O)O,35.9*,2.2,3.9,-0.9,18.3,16.5
CCOc1ccc(S(=O)(=O)Nc2nc3ccccc3nc2Cl)cc1,-4.2,0.9,1.2,0.0,.,.
Cn1cccc1CC(=O)NNC(=S)Nc1ccc(Cl)cc1Cl,1.8,2.2,0.8,-4.3,.,.
CNc1nc(-c2ccc([N+](=O)[O-])cc2)cs1,43.8*,-4.0,3.8,-0.2,12.5,11.8
SMILES,SENP1 FRET inh,MPTP inh,EBI2 antag,GRIN3A LBD mod,SENP1 inh conf,SENP1 kin conf
CCOC(=O)/C(C#N)=C/C=C1\C=Cc2ccccc2N1CC,51.6*,2.2,12.6,7.8,71.2*,39.0*
CSc1ncccc1C(=O)OCC(=O)NC1CCC(C)CC1 (centres undefined),0.6,-1.2,8.0,-0.3,.,.
Cc1cccc(-c2c3c(=O)n(C)c(=O)n(C)c3c3cccnn23)c1,61.8*,-1.0,-4.3,8.1,30.3*,28.3
Cc1c(NN=C(C#N)C#N)c(=O)n(-c2ccccc2)n1C,46.5*,-0.4,-4.5,0.6,13.9,18.2
O=c1c2oc3ccccc3c2[nH]c(=S)n1-c1ccc(F)cc1,-0.1,-0.2,-11.2,-1.6,.,.
c1ccc(CN2CCN(C3=Nc4cccc5cccc3c45)CC2)cc1,82.5*,-0.9,15.6,-1.3,89.3*,53.1*
COc1cccc(NC2=Nc3cccc4cccc2c34)c1,80.7*,1.7,13.3,-13.7,54.8*,33.3*

# Screening results deposited in PubChem by Sanford-Burnham Center for Chemical Genomics.
